ChEMBL document CHEMBL1140458, “Design and synthesis of novel antibacterial peptide-resin conjugates” (Bioorg Med Chem Lett, 2007)
Converted amounts (≈) assume the structure as drawn. Residues, ends and D or L forms follow the SMILES beside them.

How the values were obtained:
Staphylococcus aureus = assay: Antibacterial activity against Staphylococcus aureus ATCC 6538 by microdilution method; assay type: functional
In short: (§1)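 Modified microdilution method. For the resin conjugates, the amount added to the medium volume was based on the total peptide quantity bound to the resin, as calculated by Fmoc titration.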

Pseudomonas aeruginosa = assay: Antibacterial activity against Pseudomonas aeruginosa ATCC 9027 by microdilution method; assay type: functional; in short: as §1
Micrococcus luteus = assay: Antibacterial activity against Micrococcus luteus ATCC 9341 by microdilution method; assay type: functional; in short: as §1
Escherichia coli = assay: Antibacterial activity against Escherichia coli ATCC 25922 by microdilution method; assay type: functional; in short: as §1
[1] = Cytotoxicity against human erythrocytes assessed as hemolysis; assay type: cell-based; settings: erythrocyte

SMILES | MIC (Staphylococcus aureus) | MIC (Pseudomonas aeruginosa) | MIC (Micrococcus luteus) | MIC (Escherichia coli) | Activity [1]
CC[C@H](C)[C@H](NC(=O)CN)C(=O)NCC(=O)N[C@@H](CCCCN)C(=O)N[C@@H](Cc1ccccc1)C(=O)N[C@@H](CC(C)C)C(=O)N[C@@H](Cc1c[nH]cn1)C(=O)N[C@@H](CO)C(=O)N[C@@H](C)C(=O)N[C@@H](CCCCN)C(=O)N[C@@H](CCCCN)C(=O)N[C@@H](Cc1ccccc1)C(=O)NCC(=O)N[C@@H](CCCCN)C(=O)N[C@@H](C)C(=O)N[C@@H](Cc1ccccc1)C(=O)N[C@H](C(=O)NCC(=O)N[C@@H](CCC(=O)O)C(=O)N[C@H](C(=O)N[C@@H](CCSC)C(=O)N[C@@H](CC(N)=O)C(=O)N[C@@H](CO)C(=O)O)[C@@H](C)CC)C(C)C [MAGAININ 2] (H-GIGKFLHSAKKFGKAFVGEIMNS-OH) | 50 µg/mL (≈ 20.3 µM) | 25 µg/mL (≈ 10.1 µM) | 50 µg/mL (≈ 20.3 µM) | 50 µg/mL (≈ 20.3 µM) | 
CC(C)[C@H](NC(=O)[C@H](CCCCN)NC(=O)[C@@H](NC(=O)[C@H](CCCCN)NC(=O)[C@H](Cc1ccccc1)NC(=O)[C@H](CCCCN)NC(=O)[C@@H](NC(=O)[C@H](CCCCN)NC(=O)[C@@H](N)Cc1ccccc1)C(C)C)C(C)C)C(=O)N[C@@H](CCCCN)C(N)=O (H-FKVKFKVKVK-NH2) | 1.56 µg/mL (≈ 1.25 µM) | 6.25 µg/mL (≈ 5 µM) | 3.12 µg/mL (≈ 2.5 µM) | 3.12 µg/mL (≈ 2.5 µM) | Not Active
CC(C)[C@H](NC(=O)[C@H](CCCCN)NC(=O)[C@H](CCCCN)NC(=O)[C@H](CCCCN)NC(=O)[C@H](CCCCN)NC(=O)[C@H](CCCCN)NC(=O)[C@@H](NC(=O)[C@@H](NC(=O)[C@@H](N)Cc1ccccc1)C(C)C)C(C)C)C(=O)N[C@@H](Cc1ccccc1)C(N)=O (H-FVVKKKKKVF-NH2) | > 400 µg/mL | > 400 µg/mL | > 400 µg/mL | > 400 µg/mL | 
